Experimental data of several laboratories.
HTR1D: 5-hydroxytryptamine receptor 1D (HTR1D, Homo sapiens, UniProt P28221)

COc1ccccc1N1CCN(Cc2coc3ccc(C)cc3c2=O)CC1
Ki (HTR1D; ligand displacement, radioligand): 0.464 µM

C[C@@]1(F)[C@H](O)[C@@H](COP(=O)(O)OP(=O)(O)OP(=O)(O)O)O[C@H]1n1ccc(=O)[nH]c1=O
IC50 (DNA polymerase subunit gamma-1 (POLG, Homo sapiens, UniProt P54098); enzyme activity, inhibitor): > 100 µM

OC12CCCCC1C(c1ccccc1)NCC2 (stereo not shown)
Ki (Sodium-dependent serotonin transporter (Slc6a4, Rattus norvegicus, UniProt P31652); ligand displacement, radioligand): > 20 µM

CC[C@H]1NC(=O)[C@@H]2CSC(=N2)[C@@H](Cc2ccccc2)N(C)C(=O)[C@@H]2CCCN2C(=O)[C@H](C(C)C)N(C)C(=O)[C@H](Cc2ccccc2)OC(=O)[C@H](C)[C@@H](C)NC(=O)[C@@H]([C@@H](C)O)NC(=O)[C@@H](CC(C)C)N(C)C(=O)[C@@H]2CSC1=N2
IC50 (Dipeptidyl peptidase 8 (Homo sapiens, UniProt Q6V1X1); enzyme activity, inhibitor): 11.5 µM

CCCCCc1cc(O)c2c(c1)OC(C)(CCC=C(C)C)C=C2 (stereo not shown)
IC50 (Polyunsaturated fatty acid 5-lipoxygenase (ALOX5, Homo sapiens, UniProt P09917); enzyme activity, inhibitor): 1.6 µM

COc1ccccc1N1CCN(Cc2coc3c(Cl)cc(Cl)cc3c2=O)CC1
Ki (HTR1D; ligand displacement, radioligand): 2.06 µM

CSCC[C@H](NC(=O)[C@@H]1CCCN1C(=O)CNC(=O)c1ccc2c(c1)C(=O)OC21c2ccc(O)cc2Oc2cc(O)ccc21)C(=O)N[C@@H](CCC(N)=O)C(=O)N[C@H](C(=O)N[C@@H](CO)C(=O)N[C@H](C(=O)N1CCC[C@H]1C(=O)N[C@@H](CCCCN)C(=O)N[C@@H](CC(N)=O)C(=O)NCC(=O)O)[C@@H](C)OP(=O)(O)O)[C@@H](C)O
Kd (Serine/threonine-protein kinase PLK2, polo-box (PLK2, Homo sapiens, UniProt Q9NYY3); binding, FP): 0.0504 µM

CC(C)[C@H](NC(=O)[C@H](CCCNC(=N)N)NC(=O)N[C@@H](Cc1ccccc1)C(=O)O)C(=O)N[C@H](C=O)CCCNC(=N)N
IC50 (Transmembrane protease serine 2 (TMPRSS2, Homo sapiens, UniProt O15393); enzyme activity, inhibitor, fluorescence; pH 8): 0.38 µM

C[C@H](N)Cn1ncc2ccc3c(c21)CCCO3
Ki (HTR1D; ligand displacement, radioligand): 6.9 µM

NCCC[C@H](N)C(=O)O
Ki (Arginase (Schistosoma mansoni, UniProt Q6WVP6); enzyme activity, inhibitor, absorbance): 1900 µM

C[C@H](NC(=O)[C@@H](CCC(=O)O)NC(=O)CN1CCN(CC(=O)O)CCN(CC(=O)O)CCN(CC(=O)O)CC1)C(=O)N[C@@H](Cc1ccc(O)cc1)C(=O)NCC(=O)N[C@@H](Cc1c[nH]c2ccccc12)C(=O)N[C@H](C(=O)N[C@@H](CC(=O)O)C(=O)N[C@@H](Cc1cccc2ccccc12)C(N)=O)c1ccccc1
IC50 (Gastrin/cholecystokinin type B receptor (Rattus norvegicus, UniProt P30553); ligand displacement, radioligand): 0.0568 µM

C[C@]12CCc3c(ccc4cc(O)ccc34)[C@@H]1CCC2=O
Ki (ksi (Comamonas testosteroni, UniProt P00947); enzyme activity, inhibitor, absorbance): 5 µM

COc1ccc(C(=O)CCN2CCN(c3ccccc3F)CC2)cc1
Ki (HTR1D; ligand displacement, radioligand): 0.185 µM

Cn1cc(-c2cc(F)cc(N3CCn4c(cc5c4CCCC5)C3=O)c2CO)cc(Nc2ccc(N3CCN(C4COC4)CC3)cn2)c1=O
Ki (Tyrosine-protein kinase Yes (YES1, Homo sapiens, UniProt P07947); enzyme activity, inhibitor, FRET): 0.637 µM

C#CCNC(=O)c1cc2ccc(N(CC)CC)cc2oc1=O
IC50 (Acetylcholinesterase (Ache, Mus musculus, UniProt P21836); enzyme activity, inhibitor, Ellman; pH 7.6): 1 µM

CC(C)Cc1ccc([C@H](C)C(=O)O)cc1
IC50 (Histone acetyltransferase KAT2B (KAT2B, Homo sapiens, UniProt Q92831); enzyme activity, inhibitor, mobility shift): ~6000 µM
